Experimental data gathered from unrelated publications.
Read-out: cell growth or viability

| Structure (SMILES) | cell line | test | conditions | IC50 |
| --- | --- | --- | --- | --- |
| Cc1ccc(-c2ccc(O)cc2)c(C(=C2C=CC(=O)C=C2)c2ccc(O)cc2)c1C#Cc1ccc(O)cc1 | MGC-803 | MTT | 48 h | 15 µM |
| Cc1ccc(C(=O)N(CCCN)[C@@H](c2nc3cc(Cl)ccc3c(=O)n2Cc2ccccc2)C(C)C)cc1 | MM1.S | ATP luminescence | 72 h | 0.0126 µM |
| CC(=O)OCCOC(=O)[C@]1(C)CC[C@]2(C)CC[C@]3(C)C4=CC=C5C(=CC(=O)C(O)=C5C)[C@]4(C)CC[C@@]3(C)[C@@H]2C1 | MGC-803 | MTT | 48 h | 0.41 µM |
| Cc1cccc(Nc2ccccc2C(=O)O)c1C | mouse Peritoneal macrophage | crystal violet | 72 h | > 200 µM |
| CC1=C(O)C(=O)C=C2C1=CC=C1[C@@]2(C)CC[C@@]2(C)[C@@H]3C[C@](C)(C(=O)OCCCN4C(=O)C5C=CC=CC5C4=O)CC[C@]3(C)CC[C@]12C (stereo partly drawn) | MGC-803 | MTT | 48 h | 0.39 µM |
| Cc1cnc(-c2ccc(-c3ccc(NC(=O)Nc4c(F)cc(F)cc4F)cc3F)c3c2C(=O)NC3)[nH]1 | Kasumi 1 | – | – | 0.022 µM |
| CCc1c2c(nc3ccc(O)cc13)-c1cc3c(c(=O)n1C2)COC(=O)[C@]3(O)CC | COS-7 | ATP luminescence | – | 131 µM |
| C#C[C@@]1(O)[C@@H](CO)O[C@@H](n2ccc(N)nc2=O)[C@@H]1O | FM3A/0 | MTT | 72 h | 0.0016 µM |
| CC1=C(O)C(=O)C=C2C1=CC=C1[C@@]2(C)CC[C@@]2(C)[C@@H]3C[C@](C)(C(=O)OCCCCCCO)CC[C@]3(C)CC[C@]12C | MGC-803 | MTT | 48 h | 0.39 µM |
| Cc1nnc(C(=O)NC(C)(C)c2nc(C(=O)NCc3ccc(F)cc3)c(O)c(=O)n2C)o1 | COS-7 | ATP luminescence | – | 36.4 µM |
| COc1cccc2c1C(=O)c1c(O)c3c(c(O)c1C2=O)C[C@@](O)(C(=O)CO)C[C@@H]3O[C@H]1C[C@H](N)[C@H](O)[C@H](C)O1 | ECa-109 | MTT | 48 h | 0.17 µM |
| CC1=C(O)C(=O)C=C2C1=CC=C1[C@@]2(C)CC[C@@]2(C)[C@@H]3C[C@](C)(C(=O)OCCCO)CC[C@]3(C)CC[C@]12C | MGC-803 | MTT | 48 h | 0.29 µM |
| O=C(O)c1cc(O)c(O)c(O)c1 | PC-12 | MTT | – | > 100 µM |
| CC(C)C[C@H](NC(=O)[C@H](Cc1ccccc1)NC(=O)c1cnccn1)B(O)O | NCI-N87 | ATP luminescence | – | 0.0091 µM |
| CC[C@H](C)C(=O)O[C@H]1C[C@H](O)C=C2C=C[C@H](C)[C@H](CC[C@@H](O)C[C@@H](O)CC(=O)O)[C@H]21 | SW480 | SRB | 72 h | > 200 mg/L |
| CC1=C(O)C(=O)C=C2C1=CC=C1[C@@]2(C)CC[C@@]2(C)[C@@H]3C[C@](C)(C(=O)OCCCCCO)CC[C@]3(C)CC[C@]12C | MGC-803 | MTT | 48 h | 0.32 µM |
| Nc1ccn([C@@H]2O[C@H](CO)[C@@H](O)C2(F)F)c(=O)n1 | 143B | resazurin | 72 h | 0.0089 µM |
| N[C@@H](CC(=O)N1CCN(C(c2ccc(F)cc2)c2ccc(F)cc2)CC1)C(=O)N1Cc2ccccc2C1 | Kasumi 1 | ATP luminescence | 48 h | 40.8 µM |
| Cc1cccc(-n2ncc(Br)c(Br)c2=O)c1 | NCI-H2030 | resazurin | 96 h | 0.37 µM |
| CC1=C(O)C(=O)C=C2C1=CC=C1[C@@]2(C)CC[C@@]2(C)[C@@H]3C[C@](C)(C(=O)OCCCCCCCO)CC[C@]3(C)CC[C@]12C | MGC-803 | MTT | 48 h | 0.4 µM |
| O=c1[nH]c(=O)n([C@H]2C[C@H](O)[C@@H](CO)O2)cc1F | FM3A/0 | MTT | 72 h | 0.0032 µM |
